From ChEMBL document CHEMBL4513216, “Probing the Open Global Health Chemical Diversity Library for Multistage-Active Starting Points for Next-Generation Antimalarials” (ACS Infect Dis, 2020)

Assay: Toxicity liver stage against HepG2, at 10uM
Format: cell-based
Design: test concentration 10 uM, cell line HepG2-A16-CD81EGFP
Conditions: human, HepG2-A16-CD81EGFP cells; read-out: INHIBITION
Procedure, shortened: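 Uninfected HepG2-A16-CD81EGFP cells, 3 × 10^3 per well, 1536-well, plated on prespotted compound at 10 μM final, parasite-free screening media added to match infected plates; puromycin 10 μM positive, DMSO 0.5% negative; run in parallel with 48 h PbLuc assay at 37 °C, 5% CO2; viability by CellTiter-Glo luminescence, normalized to controls.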

| Compound | cytotoxicity at 10 µM [%] |
| --- | --- |
| CCN1CCN(C(=O)CCn2cccc2)CC1 | 7.66 |
| C[S+](C)[c-]1c(=O)[nH]c(=O)n(CCc2ccc(F)cc2)c1=O | 2.86 |
| COCCn1cc(CC(=O)Nc2cc(C)n(C)n2)c2ccccc21 | -1.96 |
| O=c1[nH]c2nc(N3CCCC3)ncc2c(=O)n1-c1cccc(F)c1 | 8.24 |
| O=C1CC(c2ccc(O)cc2)c2c(n3ccsc3nc2=O)N1 (centres undefined) | -3.12 |
| CCn1cc(C(=O)Nc2cc(C)ccc2C)cn1 | 0.946 |
| CCOCC(=O)N1CCC(Oc2ccc(Cl)cn2)CC1 | 7.39 |
| CNC(=O)[C@@]12CCC3(CCN(C(C)=O)CC3)[C@@H]1CN(S(C)(=O)=O)C2 | -3.61 |
| O=C1NC(c2ccccc2)=N[C@@]12CC[C@@H]1CN(CC3CCOCC3)C[C@@H]12 | 4.01 |
| CCCN1CCN(C(=O)c2ccn(COc3ccc(F)cc3)n2)CC1 | 8.88 |
| CC(C)C(=O)N1CCN(c2ncnc3cc4c(cc23)OCCO4)CC1 | 2.41 |
| c1ccc2c(N3CCCCC3)cnnc2c1 | -5.34 |
| Cc1cc(N2CCOC(c3ccccn3)C2)nc(N)n1 (centres undefined) | 4.4 |
| CN(C)Cc1cccc(-c2cccnc2C(=O)NCc2ccco2)c1 | 4.16 |
| Cc1nccc(C2CN(Cc3ccc(-c4ccccc4C(=O)O)o3)C2)n1 | 4.28 |
| CS(=O)(=O)c1cn[nH]c1C1CCCN(C(=O)Cn2cccn2)C1 (centres undefined) | -11.7 |
| CNc1cc(C2CCCN2S(=O)(=O)c2cccc(F)c2)ccn1 (centres undefined) | -22.7 |
| Cc1noc(C)c1-c1nc(N(C)CCN(C)C)ncc1-c1cnccn1 | -12.4 |
| Cc1cnc(-c2nc(C3CCN(C(=O)Cc4ccsc4)CC3)no2)cn1 | -29.5 |
| Clc1ccccc1CN1CCCC(c2nnc(-c3cnccn3)o2)C1 (centres undefined) | -10.3 |
| O=C(NCCN1CCOCC1)Nc1cnc2cc(Cl)ccc2c1O | -24 |
| COc1ccc(CN(C)[C@@H]2CN(C(=O)c3cnn(C)c3)C[C@H]2O)cc1 | -21.9 |

| Compound | cytotoxicity at 10 µM [%] |
| --- | --- |
| CCC(C(=O)NCc1ccn(-c2ccc(F)cc2)n1)N1CCCC1=O (centres undefined) | -5.63 |
| O=S(=O)(CCCn1cncn1)Cc1cccc(F)c1 | 2.31 |
| CN1CCN(C2CCN(Cc3noc(C4CC4)n3)CC2)C1=O | 8.54 |
| CN(CC(=O)N(C)C(c1ccc(Cl)cc1)c1cccnc1)C1CC1 (centres undefined) | 10.9 |
| COc1c(C2CCCN2C(=O)c2ccc(C(N)=O)s2)c(C)nn1C (centres undefined) | 0.00973 |
| Cc1ccc(CN(C(=O)NC2CCS(=O)(=O)C2)C2CC2)o1 (centres undefined) | -155 |
| O=C(NC1CCN(Cc2ccc(F)cc2)CC1)c1ccc2c(c1)CCC2 | 2.55 |
| CNC(=O)c1cccc(CN2CCC(N(C)Cc3ncc(C)o3)C2)c1 (centres undefined) | -103 |
| CC(NC(=O)Nc1cnn(CC(N)=O)c1)c1ccc(Cl)s1 (centres undefined) | 11.5 |
| Cc1noc(CNc2cc3c(cc2Cl)NC(=O)CO3)n1 | 3.07 |
| Cc1cc(NC(=O)N2CCCC(O)C2)nn1-c1ccccc1Cl (centres undefined) | 4.99 |
| CCCn1nc2c(cc1=O)CN(Cc1c(C)noc1C)CC2 | -5.03 |
| CCCC(NC(=O)c1ccc(OC)cc1C)c1nnn[nH]1 (centres undefined) | 2.06 |
| Cc1ccc(C)c(NC(=O)Cc2c(C)nc3c(c2C)c(=O)[nH]n3C)c1 | 15.4 |
| O=C(Nc1cccnc1)Nc1cccc(CN2CCC(O)CC2)c1 | -4.06 |
| CC1CN(CC(=O)NC(=O)NCc2cccs2)CCN1CC(F)(F)F (centres undefined) | -0.402 |
| CSc1ccsc1C(=O)NC(C)c1ccc2c(c1)CCC(=O)N2 (centres undefined) | 1.28 |
| CC1CCN(CC2CCN(C(=O)c3c[nH]c4ncccc34)CC2)CC1 | 10 |
| CCNC(=O)CNC(=O)c1ccn(S(=O)(=O)c2ccc(C)cc2)c1 | -5.73 |
| CC(NCC1CCS(=O)(=O)CC1)c1cccc(OC(F)F)c1 (centres undefined) | -5.16 |
| CN(CCC#N)C(=O)CN1CCC(c2cc3ccccc3[nH]2)CC1 | 4.35 |
| Cc1ccc(C(O)CNC(=O)CCCc2ccccn2)o1 (centres undefined) | 0.166 |

| Compound | cytotoxicity at 10 µM [%] |
| --- | --- |
| CCC(C)c1cc(C(=O)N(CC(=O)NC)c2cccc(F)c2)on1 (centres undefined) | 6.33 |
| CCC(C)NS(=O)(=O)c1ccc(C(=O)NC2(C#N)CCC2)cc1 (centres undefined) | -7.79 |
| Cc1ccccc1CNc1ccccc1OCC(=O)N1CCOCC1 | -2.38 |
| COCCNC(=O)N1CCCC1COc1ccccc1 (centres undefined) | 2.04 |
| CC(=O)N(C)C1CCCc2nc(C)sc21 (centres undefined) | -4.97 |
| CCn1c(CN(C)CC(=O)N(C)C)nc2c(F)cccc21 | -4.36 |
| Cc1nnc(SCCC(=O)N(C)Cc2ccc(Cl)s2)[nH]1 | 14.4 |
| CN(Cc1cc(F)ccc1C#N)CC(C)(CO)CO | -10.4 |
| CC(C)C(NC(=O)c1ccc(Cl)cc1Cl)C(=O)Nc1ccn(C)n1 (centres undefined) | 1.5 |
| c1cnn(CCNCc2csc(-c3ccc4c(c3)OCO4)n2)c1 | 4.12 |
| O=C(CCc1ccsc1)NCC1CCN(c2ccccc2)C1 (centres undefined) | 21.1 |
| Cc1nc(CN2C(=O)CCC23CCN(Cc2ccco2)CC3)cs1 | -105 |
| Cc1nc(N2CCCC2)nc2c1CCN(C(=O)c1ccoc1C)CC2 | -111 |
| CNC(=O)C1Cn2ccnc2C2(CCN(Cc3c(C)noc3C)CC2)O1 (centres undefined) | -68.6 |
| Cc1occc1C(=O)N1CCN2C[C@H](Oc3cccnc3)C[C@H]2C1 | -4.15 |
| CCOc1ccccc1CC(=O)N1C[C@@H](C(=O)O)[C@H](C2CC2)C1 | 1.12 |
| CC(C)CN1C[C@@H](C(=O)O)C[C@@H](C(=O)NCc2ccncc2)C1 | -147 |
| Cc1nc(N(C)C)ncc1C(=O)N[C@H]1Cc2ccccc2[C@@H]1N | 1.81 |
| CC1CCN(S(=O)(=O)N2CCc3c(c(C(=O)O)nn3CC3CC3)C2)CC1 | -0.65 |
| Cc1ccc2oc(=O)n(CCC(=O)N3CCCC4(CNC(=O)O4)C3)c2c1 (centres undefined) | -6 |
| CN(CCO)C[C@@H]1CN(C(=O)c2cccc(OC(F)F)c2)C[C@@H]1CO | -0.185 |
| Cc1cnn(CCC(=O)N2CCN(C(=O)C3CC3)[C@@H]3CS(=O)(=O)C[C@@H]32)c1 | 0.168 |

| Compound | cytotoxicity at 10 µM [%] |
| --- | --- |
| O=C(CC1CCc2ccccc21)N1CCC(C(=O)O)(n2ccnc2)CC1 (centres undefined) | 10.7 |
| CCn1c(CN(C)C)nnc1C1CCN(Cc2ccncc2)CC1 | 8.18 |
| Cc1ccccc1-n1cc(-c2ccnc(N3CCCC(O)C3)n2)cn1 (centres undefined) | 6.48 |
| CCc1cnc(N)nc1N(C)CCc1cnn(C)c1 | 55.9 |
| Cc1ccc(N2CCN(C(=O)CCc3n[nH]c(C)n3)CC2=O)cc1 | -4.06 |
| COc1ccc(C[C@@H]2CC[C@H](CN(C)C3CCN(C)CC3)O2)cc1 | -7.25 |
| CN(C)CC1(O)CCCN(C(=O)c2ccccc2-n2cncn2)C1 (centres undefined) | 2.11 |
| CNC(=O)c1cccnc1N1CCN(Cc2ccccc2)C(CCO)C1 (centres undefined) | -6.03 |
| C[C@@H]1CN(Cc2ccncc2)C[C@@]1(O)C1CC1 | -5.08 |
| O=C(NCCc1csc(-c2ccncc2)n1)C1CC(=O)N(C2CC2)C1 (centres undefined) | -8.44 |
| CN(CC1(O)CCCN(CCC2CCCCC2)C1=O)C1CCOCC1 (centres undefined) | 12.7 |
| CCc1csc(C2CCCN(C(=O)c3ccc(=O)n(CC)n3)C2)n1 (centres undefined) | -1.52 |
| Cn1ccc(CN2CCC(OCc3ccccc3)CC2)cc1=O | 0.259 |
| Cc1cc(C)n(CC2CN(CCC(=O)NC3CCCCC3)CCO2)n1 (centres undefined) | -2.95 |
| CCOc1ncccc1C(=O)N1CCCC1Cn1nc(C)cc1C (centres undefined) | -4.45 |
| COc1cccc(-n2nnc(C(=O)N3CCCCCC3)c2C)c1 | -9.71 |
| Cc1ccsc1C(=O)N(C)Cc1ccncc1 | -4.54 |
| CS(=O)(=O)Cc1ccc(CNC(=O)N2CCC(C(N)=O)C2)cc1 (centres undefined) | -6.43 |
| OC(COCc1cccs1)CN1CCc2c(ncn2C2CC2)C1 (centres undefined) | -4.29 |
| Cc1cnn(CC2CCCN2CCCS(=O)(=O)N(C)C)c1 (centres undefined) | -7.45 |
| Cc1cc(OCC(=O)N2CCCC2c2noc(C)n2)no1 (centres undefined) | -11.1 |
| CCn1cnnc1CNC(=O)c1cc(Cl)ccc1I | -5.98 |

| Compound | cytotoxicity at 10 µM [%] |
| --- | --- |
| COc1ccc(NC(=O)NCC(O)c2ccccc2F)c(OC)c1 (centres undefined) | 3.22 |
| CCNC(c1ccc(Br)cc1)c1cccnc1 (centres undefined) | -0.1 |
| N#Cc1cccc(S(=O)(=O)NC(=O)COC2CCCC2)c1 | -4.79 |
| CSc1nccn1-c1cccc(C(=O)NCCCN2CCOCC2)c1 | -4.74 |
| CN1CCCN(C(=O)NCc2csc(Br)c2)CC1 | -5.85 |
| CCOCC(O)CN1CCN(C(=O)Cc2ccc(C)nc2)CC1 (centres undefined) | -4.97 |
| CN(Cc1cnn(C)c1)C(=O)NC1CCN(c2ncccn2)CC1 | -5.82 |
| COc1ncccc1NC(=O)C1CCS(=O)(=O)C1 (centres undefined) | -4.48 |
| c1cc(CNc2cnc(C3CCCN3)cn2)ccn1 (centres undefined) | -6.77 |
| Cn1cc(CN2CC[C@H]3CO[C@H](CNc4ncccn4)[C@H]3C2)cn1 | -15.6 |
| CS(=O)(=O)N1Cc2nccn2CC(CNC(=O)c2cccnc2)C1 (centres undefined) | -143 |
| Cc1ccc(N2CCC3(CCC(=O)N3Cc3ccncc3)CC2)nn1 | -110 |
| Cc1cccc(COC[C@H]2CC[C@H]3[C@H](CCN3C(=O)CC3CC3)O2)n1 | -4.66 |
| CN(Cc1cccnc1)C[C@@H]1OC[C@H]2CN(Cc3ccoc3)CC[C@H]21 | -137 |
| CN(C)C(=O)CN1CCc2ncnc(N(C)C)c2CC1 | -93.2 |
| CS(=O)(=O)NC[C@H]1OC[C@H]2CN(CCc3ccccc3)CC[C@H]21 | -3.53 |
| COCCN1CC[C@@H]2O[C@H](COCc3csc(C)n3)CC[C@@H]21 | -76.7 |
| CC(C)N(C)Cc1n[nH]c2c1CCN(C(=O)c1ccc[nH]1)C2 | -133 |
| CC(C)(N)CNS(=O)(=O)Cc1cccc2cccnc12 | 14.5 |
| O=C(c1cc[nH]n1)N1CCC2(CC1)CC(Oc1cccnc1)CO2 (centres undefined) | 6.7 |
| CC(C)n1c(=O)[nH]c2cn(-c3ccc(F)cc3)c(=O)n21 | -7.74 |
